Experimental findings from ChEMBL document CHEMBL4017544 (J Med Chem, 2017) are described below.

Each structure is given as a SMILES string. The source made the active and inactive calls. The rule behind the calls is not given here.

Series [1] has as its system Mus musculus. The experiment in a line: Toxicity in db/db mouse assessed as increase in body weight at 0.65 mg/kg, ip administered thrice per week for 12 consecutive weeks measured every other day (reference value: 15%). In kind it is organism-based. The note with it: in vivo. The procedure, abridged: (§1)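 Male db/db mice (8 weeks old, specific pathogen-free, normal chow and filtered water ad libitum) were randomized and dosed i.p. three times weekly for 12 consecutive weeks; vehicle was 5% Tween-80 in 0.9% saline. Body weight and food and water consumption were recorded every other day.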

Series [2] has as its system Mus musculus. The experiment in a line: Anti-diabetic nephropathic activity in db/db mouse assessed as reduction in plasma uric acid levels at 0.65 mg/kg, ip administered trice per week for 12 consecutive weeks measured at 11 weeks post dose. In kind it is functional, organism-based. The essentials: (§2)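 Male db/db mice, 8 weeks old, randomized; ip vehicle (5% Tween-80 in 0.9% saline) or drug three times weekly for 12 weeks, n = 6 per group. After 11 weeks, 24 h urine collected for volume, albumin and creatinine, with UACR calculated; blood then sampled for plasma BUN and uric acid. Mean ± SD, one-way ANOVA with Tukey test.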

For series [3], the system named is Mus musculus. The experiment in a line: Anti-diabetic nephropathic activity in db/db mouse assessed as reduction in 24 hr urine volume at 0.65 mg/kg, ip administered trice per week for 12 consecutive weeks measured at 11 weeks post dose. In kind it is functional, organism-based. The essentials: as §2
For series [4], the system named is Mus musculus. The series is described as follows: Anti-diabetic nephropathic activity in db/db mouse assessed as reduction in urinary albumin at 0.65 mg/kg, ip administered trice per week for 12 consecutive weeks measured at 24 hrs post 11 week administration. In kind it is functional, organism-based. The procedure, abridged:
as §2

Series [5] concerns Mus musculus. The experiment in a line: Renoprotective activity in db/db mouse assessed as reduction of fibrosis in glomeruli at 0.65 mg/kg, ip administered trice per week for 12 consecutive weeks measured at 11 weeks post dose by H/E-staining based microscopic analysis. The series is classed as functional, organism-based. The essentials: (§3)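 Male db/db mice, 8 weeks old, were randomized and dosed i.p. three times weekly for 12 weeks (vehicle: 5% Tween-80 in 0.9% saline; n = 6 per group). Kidneys were fixed in 4% PFA and paraffin-embedded. 5 μm sections were stained with HE, PAS or Masson's trichrome and examined at ×400.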

The subject of series [6] is Mus musculus. The experiment in a line: Renoprotective activity in db/db mouse assessed as reduction in fused podocytes at 0.65 mg/kg, ip administered trice per week for 12 consecutive weeks measured at 11 weeks post dose by TEM microscopic analysis. The series is classed as functional, organism-based. The procedure, abridged:
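Male db/db mice (8 weeks old) were dosed i.p. three times weekly for 12 weeks in 5% Tween-80/0.9% saline, n = 6. Kidney tissue was fixed in 3% glutaraldehyde, cut into 80 nm ultrathin sections and examined by TEM. GBM thickness was measured at 30 random locations from three sections per kidney and averaged per mouse.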

A short description of series [7]: Drug level in Sprague-Dawley rat kidney at 20 mg/kg, ip measured at 90 mins by LC-MS/MS analysis. In kind it is ADME, organism-based. To be noted: read-out: Drug uptake. The procedure, abridged:
(§4)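 Rats given a single ip injection, 20 mg/kg (0.04 mmol) of CDDO-Me or 30 mg/kg (0.04 mmol) of the prodrug; heart, kidney and liver collected over time; parent compound and liberated CDDO-Me measured by LC-MS/MS.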

Series [8] addresses Kelch-like ECH-associated protein 1 (Homo sapiens) (UniProt Q14145). The experiment in a line: Inhibition of Keap1/Nrf2 (unknown origin) interaction transfected in HEK293 cells assessed as increase in cytosolic HO-1 levels at 200 to 1000 nM after 48 hrs by Western blot analysis. In kind it is cell-based. The procedure, abridged:
(§5)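 HEK293 cells grown in high-glucose DMEM with 10% FBS were treated in triplicate at 200 or 1000 nM for 48 h. Nuclear and cytosolic Nrf2, HO-1 and cytoplasmic NQO1 were measured by western blot with specific antibodies, with TBP and β-actin among the probed proteins. The nuclear/cytosolic Nrf2 ratio was derived from these blots. Three independent experiments, mean ± SD.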
(In western blotting, separated proteins are transferred to a membrane and probed.)

Series [9] in a line: Drug level in Krebs buffer treated with 1-Hydroxyl-2-cyano-3-(4-(methyl-L-glutaminate-N5-yl)-benzyloxy)-12-oxo-oleana-2(3),9(11)-dien-28-oic Acid Methyl Ester assessed as bovine kidney GGT-mediated metabolite formation at 100 uM at pH 7.4 after 8 hrs by HPLC analysis. In kind it is ADME, Bos taurus. The note with it: cattle, pH 7.4, 8 h. The essentials:
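Substrate at 100 μM in Krebs buffer, pH 7.4, 37 °C, with GGT (1 U/mL) and Gly-Gly acceptor (5 mM) for 8 h, in triplicate; acetonitrile (2 volumes) added, enzyme removed by centrifugation, products by HPLC.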

Series [10] is described as follows: Drug level in Wistar rat liver homogenates treated with 1-Hydroxyl-2-cyano-3-(4-(methyl-L-glutaminate-N5-yl)-benzyloxy)-12-oxo-oleana-2(3),9(11)-dien-28-oic Acid Methyl Ester assessed as GGT-mediated metabolite formation at 100 uM after 8 hrs by HPLC analysis. The series is classed as ADME, tissue-based. The note with it: tissue homogenate. The essentials:
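Plasma, and kidney and liver homogenates in PBS, from three Wistar rats; substrate added at 100 μM at 37 °C; metabolite measured by HPLC every 60 min for 8 h; mean ± SD of three experiments.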

Series [11] deals with Mus musculus. The experiment in a line: Toxicity in db/db mouse assessed as effect on water consumption at 1 to 2 mg/kg, ip administered thrice per week for 12 consecutive weeks measured every other day. In kind it is organism-based. The note with it: in vivo. The procedure, abridged:
as §1

Series [12] has as its system Mus musculus. The series is described as follows: Toxicity in db/db mouse assessed as effect on food consumption at 1 to 2 mg/kg, ip administered thrice per week for 12 consecutive weeks measured every other day. The series is classed as organism-based. To be noted: in vivo. The procedure, abridged:
as §1

Series [13] deals with Mus musculus. The series is described as follows: Renoprotective activity in db/db mouse assessed as reduction of fibrosis in glomeruli at 1 to 2 mg/kg, ip administered trice per week for 12 consecutive weeks measured at 11 weeks post dose by H/E-staining based microscopic analysis. The series is classed as functional, organism-based. The essentials:
as §3

Series [14] relates to Mus musculus. The experiment in a line: Renoprotective activity in db/db mouse assessed as reduction in thickening of capillary walls in glomeruli at 1 to 2 mg/kg, ip administered trice per week for 12 consecutive weeks measured at 11 weeks post dose by H/E-staining based microscopic analysis. The series is classed as functional, organism-based. The procedure, abridged: as §3

A short description of series [15]: Drug metabolism in PBS buffer at 100 uM after 8 hrs by HPLC analysis. The series is classed as physicochemical. The note with it: read-out: Drug metabolism. The procedure, abridged: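 Substrate incubated in PBS, pH 7.4, at 37 °C for 8 h; conversion measured by HPLC.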
In series [16] the target is Kelch-like ECH-associated protein 1 (Homo sapiens) (UniProt Q14145). The experiment in a line: Inhibition of Keap1/Nrf2 (unknown origin) interaction transfected in HEK293 cells assessed as increase in cytosolic NQO1 levels after 48 hrs by Western blot analysis. The series is classed as cell-based. The essentials: as §5
For series [17], the system named is Mus musculus. The series is described as follows: Toxicity in db/db mouse assessed as change in body weight at 1 to 2 mg/kg, ip administered thrice per week for 12 consecutive weeks measured every other day. To be noted: in vivo. The series is classed as organism-based. The procedure, abridged:
as §1

In series [18] the test system is Mus musculus. The experiment in a line: Anti-diabetic nephropathic activity in db/db mouse assessed as reduction in plasma uric acid levels at 1 to 2 mg/kg, ip administered thrice per week for 12 consecutive weeks measured at 11 weeks post dose. In kind it is functional, organism-based. The essentials:
as §2

In series [19] the test system is Mus musculus. The experiment in a line: Renoprotective activity in db/db mouse assessed as […] in number of intraglomerular mesangial cells at 1 to 2 mg/kg, ip administered trice per week for 12 consecutive weeks measured at 11 weeks post dose by H/E-staining based microscopic analysis. In kind it is functional, organism-based. The essentials: as §3
The nature of series [20]: Drug level in Sprague-Dawley rat liver at 30 mg/kg, ip measured at 90 mins by LC-MS/MS analysis. The note with it: read-out: Drug uptake. The series is classed as ADME, organism-based. The procedure, abridged: as §4
The nature of series [21]: Drug level in Sprague-Dawley rat heart at 30 mg/kg, ip measured at 90 mins by LC-MS/MS analysis. The series is classed as ADME, organism-based. To be noted: read-out: Drug uptake. The procedure, abridged:
as §4

Series [22] is described as follows: Drug level in Sprague-Dawley rat kidney at 30 mg/kg, ip measured at 10 mins by LC-MS/MS analysis. The series is classed as ADME, organism-based. To be noted: read-out: Drug uptake. The procedure, abridged:
as §4

Kelch-like ECH-associated protein 1 (Homo sapiens), sequence (Q14145 whole entry): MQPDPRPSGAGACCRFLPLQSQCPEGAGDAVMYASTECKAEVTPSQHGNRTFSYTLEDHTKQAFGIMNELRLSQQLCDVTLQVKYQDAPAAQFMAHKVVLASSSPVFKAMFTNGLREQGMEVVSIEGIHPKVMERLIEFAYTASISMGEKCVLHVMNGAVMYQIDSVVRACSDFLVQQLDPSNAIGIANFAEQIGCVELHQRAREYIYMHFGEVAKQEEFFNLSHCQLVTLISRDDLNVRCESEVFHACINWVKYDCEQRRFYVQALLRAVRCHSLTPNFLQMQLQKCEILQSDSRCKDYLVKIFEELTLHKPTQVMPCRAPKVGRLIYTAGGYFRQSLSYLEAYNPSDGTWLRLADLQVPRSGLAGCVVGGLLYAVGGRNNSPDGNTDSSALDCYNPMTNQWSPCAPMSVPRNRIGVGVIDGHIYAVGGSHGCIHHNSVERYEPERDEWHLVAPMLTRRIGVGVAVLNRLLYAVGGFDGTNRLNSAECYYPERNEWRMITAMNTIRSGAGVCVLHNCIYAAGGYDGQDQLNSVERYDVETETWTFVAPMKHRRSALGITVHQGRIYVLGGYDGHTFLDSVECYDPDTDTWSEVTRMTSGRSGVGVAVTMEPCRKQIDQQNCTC

For `COC(=O)[C@]12CCC(C)(C)C[C@H]1[C@H]1C(=O)C=C3[C@@]4(C)C=C(C#N)C(=O)C(C)(C)[C@@H]4CC[C@@]3(C)[C@]1(C)CC2` [BARDOXOLONE METHYL], the Activity in the series with Mus musculus [1] is 11.3%. The result with Mus musculus [2], in the series on Mus musculus [3], with Mus musculus [4], with Mus musculus [5] and with Mus musculus [6] was Active. The concentration at 1.5 h in [7] was 4520 ng/g. In series [8], the inhibition entry is “Active”. In addition, the Drug metabolism entry in series [9] and in [10] was “Metabolite_Detected” throughout.
With `COC(=O)[C@@H](N)CCC(=O)Nc1ccc(COC2=C(C#N)[C@H](O)[C@]3(C)C4=CC(=O)[C@@H]5[C@@H]6CC(C)(C)CC[C@]6(C(=O)OC)CC[C@@]5(C)[C@]4(C)CC[C@H]3C2(C)C)cc1`, the Activity result with Mus musculus [11], in the series on Mus musculus [12] and in the series with Mus musculus [17] was “Non-Toxic” each time. Also, the result in the series on Mus musculus [13], with Mus musculus [14], with Mus musculus [18] and in the series on Mus musculus [19] was Active. The degraded at 8 h, 100 µM in series [15] was found to be 20%. In addition, the inhibition entry in series [16] was “Dose-dependent effect”. Also, the concentration at 1.5 h turned out to be 6040 ng/g in series [20] and 1310 ng/g in [21]. Further, in [22], the concentration at 10 min was 1230 ng/g.
